# Bioassay records deposited in PubChem BioAssay by several laboratories.
# Hits are enriched below; roughly 0.89% of the tested compounds scored in any of these assays.
# HSV replic up: HSV replication enhancement; HSV replication augmentation in cells, fold increase; maximum fold increase; 220,000 compounds, 0.005% hits; AID 1956; in the data active means maximum fold increase above about 1.5; tested in PC3 cells
# E-sel TNF inh: TNF alpha driven E-selectin expression inhibition. HUVEC TNFa-induced E-selectin immunofluorescence, high content. inhibition, % at 2 µM. 120,000 compounds, 0.71% hits. AID 1246;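 active means inhibition above the batch mean plus 3 SD, and confirmed as a hit on visual image review, cut at about 43% in these data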;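 further: 0% = TNF-stimulated DMSO wells and 100% = unstimulated control wells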
# TNF death inh: TNF-alpha cell death inhibition in Jurkat FADD-/- cells | AID 463075 | 220,000 compounds, 0.068% hits | activation (protection from cell death), % at 10 µM | Jurkat FADD-/- TNF necroptosis rescue, ATP luminescence, 24 h; 0 = TNF only, 100 = no-TNF cells;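 active means activation, meaning protection from cell death, of at least 50% relative to plate controls; inactive means activation below 50%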;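 further: necroptosis triggered by 40 ng/mL TNF-alpha added together with compound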
# MDM2 E3 inh: Mdm2 E3 ligase (human) inhibition | Q00987 | cell-based MDM2 ubiquitination luciferase reporter, 2 h; 0 = plate control, 100 = twice control, blank-subtracted | signal enhancement, % at 5 µM | 210,000 compounds, 0.11% hits;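 active means signal enhancement of 30% or more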;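 further: luminescence tracks abundance of the self-degrading MDM2-luciferase fusion protein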
# Target sequence (Q00987 whole entry, looked up, the tested form may be a part): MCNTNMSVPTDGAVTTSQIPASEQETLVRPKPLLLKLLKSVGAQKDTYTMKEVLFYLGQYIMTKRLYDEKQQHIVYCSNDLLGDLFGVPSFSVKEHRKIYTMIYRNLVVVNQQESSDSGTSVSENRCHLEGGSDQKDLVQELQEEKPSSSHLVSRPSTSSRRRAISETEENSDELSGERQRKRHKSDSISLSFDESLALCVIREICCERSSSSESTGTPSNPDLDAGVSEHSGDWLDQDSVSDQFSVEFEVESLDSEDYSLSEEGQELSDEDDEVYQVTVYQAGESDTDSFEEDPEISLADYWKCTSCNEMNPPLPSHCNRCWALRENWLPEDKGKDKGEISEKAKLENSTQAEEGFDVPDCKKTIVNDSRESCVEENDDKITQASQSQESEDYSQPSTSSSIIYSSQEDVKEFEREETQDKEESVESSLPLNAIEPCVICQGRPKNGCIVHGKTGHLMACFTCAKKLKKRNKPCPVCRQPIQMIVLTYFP
#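 Buffer or medium: Cells held in DMEM | Assay system: Stable mammalian line carrying autodegrading MDM2–luciferase fusion reporter | Quantity: 2000 cells/well | Times: 4 h settle plus 2 h compound, 37 °C | Doses: One concentration, 5 µM, with 0.2% DMSO | Technique: Luminescence with SteadyLite reagent, 15 min at room temperature | Benchmarks: Plate controls and plate blanks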
# L929 necroptosis: L929 zVAD cell death inhibition. viability rescue, % at 10 µM. L929 zVAD necroptosis rescue, ATP luminescence, 24 h; with zVAD 60 µM. 220,000 compounds, 0.38% hits;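 active means activation, scaled between plate controls, above about 75%, limit read from the data; inactive means activation under that limit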;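 further: 0% = zVAD with DMSO and 100% = DMSO alone without zVAD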
# zVAD necrop conf: confirmed blocker of zVAD induced death in L929 cells | 760 compounds, 16% hits | shares compounds with L929 necroptosis | L929 zVAD-induced necroptosis rescue, ATP luminescence, 24 h | activation (protection from necroptosis), % at 10 µM | AID 463117;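 active means mean protection from necroptosis of at least 50% over duplicate tests; inactive means mean protection below 50%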;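 further: 0% = cells with zVAD alone and 100% = vehicle cells without zVAD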
# An asterisk follows results filed as active; i = inactive; ? = inconclusive; · = no result given.
SMILES,HSV replic up,E-sel TNF inh,TNF death inh,MDM2 E3 inh,L929 necroptosis,zVAD necrop conf
N#CC(C#N)=C1C(=O)N(CCN2CCOCC2)c2ccccc21,i,·,-8,4,86*,1
CC1=CC(=O)C(C(C)C)=C/C1=N\OC(=O)c1cccc2nc(C)oc12,?,·,-2,-13,87*,4
CC(=O)Nc1cccc(-c2csc(Nc3ncccn3)n2)c1,i,-19,6,-17,80*,5
CCCCN(C)CCCNC(=O)/C=C1\Sc2ccccc2NC1=O,·,-6,5,25,75*,24
O=C(COC(=O)c1ccc(O)cc1)Nc1ccc(OC(F)F)cc1,i,-6,2,-7,77*,36
O=C(Nc1cnccn1)c1cccc(C(F)(F)F)c1,i,-8,0,-14,2,·
COc1cc(/C=N/NC(=O)c2ccc3ccccc3c2)ccc1Oc1ccc([N+](=O)[O-])cn1,i,·,6,·,76*,4
CSc1nc2ccc(Nc3nc(N4CCOCC4)nc(N4CCOCC4)n3)cc2s1,i,36,1,-3,84*,2
Nc1[nH]nc2ncc3cc4ccccc4nc3c12,i,·,-3,0,82*,37
Cn1c(-c2ccccc2)c(/C=N/NC(=O)c2ccc(O)cc2)c2ccccc21,i,·,-9,1,6,·
COc1cc(NC(=O)c2cnc(N)s2)cc(C(=O)Nc2cccc(C(F)(F)F)c2)c1,i,·,6,32*,79*,74*
O=C1N/C(=C/c2ccc(N3CCOCC3)o2)C(=O)N1c1cccc(Cl)c1,i,·,-2,-13,0,·
Cc1oc(-c2cc3c(cc2Cl)OCO3)nc1CN1CCCC1c1ccc(F)cc1 (configuration not stated),i,·,0,-5,-1,·
Cc1ccc(NC(=O)c2cc(-c3ccco3)nc3ccccc23)cc1S(=O)(=O)N1CCOCC1,i,·,-2,0,77*,10
Cc1cccc2[nH]c(-c3ccc(NC(=O)c4ccco4)cc3)nc12,i,·,0,-2,84*,2
COc1ccc(-c2nc(N3CCOCC3)nc3n[nH]c(N)c23)cc1,i,·,-6,-18,75*,43
Cc1ccc(C)n1-c1ccc(C(=O)Nc2ccccc2)cc1,i,-6,-4,2,1,·
O=[N+]([O-])c1cc(-c2nnc(Nc3ccccc3)c3ccccc23)ccc1N1CCOCC1,i,49,1,-5,98*,36
CN(C)c1ccc(NC(=S)NC(=O)/C=C/c2ccc(Cl)cc2)cc1,i,87*,-2,4,0,·
O=C(CCCc1ccccc1)NCCC1=CCCCC1,i,·,2,7,3,·
Cc1cc([N+](=O)[O-])nn1CCCC(=O)Nc1sc2c(c1C(N)=O)CCCC2,i,-5,2,0,·,·
Cc1sc2ncnc(OCC(=O)N3CC(=O)Nc4ccccc43)c2c1C,i,·,1,-4,-1,·
Cc1ccc(OCCN2C(=O)C(=O)c3cc(C)ccc32)cc1,i,·,-4,2,-2,·
Cc1c(C)n(Cc2ccccc2)c2ccc(C(=O)OCCN(C)C)cc12,i,·,2,-2,8,·
Cc1ccc(OCc2nnc(N)s2)cc1,i,8,1,-3,2,·
SMILES,HSV replic up,E-sel TNF inh,TNF death inh,MDM2 E3 inh,L929 necroptosis,zVAD necrop conf
CC(C)OC(=O)N(C)c1ccc(C(O)(C(F)(F)F)C(F)(F)F)cc1,i,5,-2,10,77*,9
CNc1ncc(C(=O)c2ccccc2)s1,i,17,5,-12,4,·
Cc1cc(C)nc(SCC(=O)c2c(N)n(C)c(=O)n(C)c2=O)n1,·,12,-3,-14,76*,0
COc1cc(OC)cc(C(=O)NC(=S)Nc2nnn(C)n2)c1,i,·,0,-8,0,·
COc1ccc(/C=C2\N=C(SC)NC2=O)cc1,i,-16,64*,-10,91*,77*
COC(=O)c1cc2sccc2n1Cc1nc(-c2cccc(Cl)c2)oc1C,i,·,0,-7,1,·
N#CC(C#N)=C1C=CC=CN1/C(=C\c1ccccc1)C(=O)c1cccs1,?,·,-6,-5,0,·
CC(C)c1ccc2c(c1)C1Cc3ccccc3C1N2 (configuration not stated),i,·,0,·,2,·
CC(C)CN(C)C(=O)CCc1nnc(Cc2cccc(C(F)(F)F)c2)o1,i,·,1,-7,0,·
CCOc1ccc(-c2nn(-c3ccccc3)cc2/C=C2\SC(=S)N(Cc3ccco3)C2=O)cc1,i,4,1,-9,1,·
COc1ccc2cc(C(=O)NCc3ccccc3)c(=Nc3ccc(C(=O)O)cc3)oc2c1,i,·,2,-7,76*,1
O=c1cc(-c2cccnc2)oc2c1ccc1ccccc12,i,·,-11,·,75*,2
Oc1ccc(-c2csc(-c3cccnc3)n2)cc1O,i,·,-3,·,55,·
O=C(CSc1nnc(NC2CCCCC2)s1)Nc1ccc2c(c1)C(=O)c1ccccc1C2=O,i,·,12,-12,80*,90*
CCOc1cc(/C=N/NC(=O)c2cc(C3CC3)[nH]n2)ccc1O,i,-9,9,-5,91*,7
CCOC(=O)COc1ccc2c(=O)cc(-c3ccccc3)oc2c1,i,·,3,-13,0,·
Cc1ccc2c(c1)C(=C(C#N)C#N)C(=O)N2CCN1CCOCC1,i,·,1,-5,89*,1
COc1ccc(C(=O)Nc2cnn(Cc3c(F)cccc3Cl)c2)cc1OC,i,·,0,·,-1,·
CSCCCNC(=S)N1CCc2ccccc2C1,i,-40,0,21,1,·
Cc1csc(Nc2ccccc2)[n+]1C,i,-30,0,-12,-1,·
O=C1C2C3CC(C(Br)C3Br)C2C(=O)N1c1ccccn1 (configuration not stated),i,-9,-2,-13,0,·
N#CC(C(=O)c1ccco1)c1ccccn1 (configuration not stated),i,-3,20,-14,81*,56*
CNS(=O)(=O)c1ccc2c(c1)NC(=O)C1CCCN21 (configuration not stated),i,·,2,·,1,·
COc1ccc(NC(=O)c2cc(C)on2)cc1OC,i,16,-1,-7,0,·
COc1cccc(NC(=O)Nc2ccc(C(C)(C)C)cc2)c1,i,·,2,-4,79*,8
CCN(CC)CCCNC(=O)c1cc(Sc2nnc(C)s2)nc2ccccc12,i,0,7,1,79*,10
Cc1ccc(S(=O)(=O)NNC(=O)c2sccc2-n2cccc2)cc1,i,62*,-3,-21,0,·
Nc1nnnn1/N=C/C(Br)=C/c1ccccc1,i,34,-17,17,116*,102*
O=c1[nH]c2ccccc2nc1/C=C/c1ccccc1,i,·,1,-9,78*,29
